In general, apparent Kd refers to the concentration giving half-maximal binding under the conditions of the assay.

The record followed here is the EternaBench riboswitch data.

For this data set, the system named is MS2 coat protein. Briefly: apparent Kd, MS2 coat protein; higher = weaker binding; RNA-MaP array; FMN 200 µM where present. The method, boiled down: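 The titrant was SNAP-549-labelled MS2 coat protein, run from 0.7 or 1.5 nM in doubling steps to 3 µM. It was applied to designs transcribed by stalled E. coli RNA polymerase on Illumina sequencing-chip clusters, without ligand first and then with constant ligand, in 100 mM Tris-HCl pH 7.5, 80 mM KCl, 4 mM MgCl2, BSA, DTT, yeast tRNA and Tween-20. The apparent Kd is the median of filtered per-cluster binding-curve fits, with green signal normalised to red-channel RNA signal and control-cluster median Fmax.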

The mark [1] stands for this setting: designed as: OFF switch for flavin mononucleotide, no ligand.
Where [2] appears, read: ligand present: flavin mononucleotide, designed as: OFF switch for flavin mononucleotide.
The mark [3] stands for this setting: designed as: ON switch for flavin mononucleotide, no ligand.
The mark [4] stands for this setting: ligand present: flavin mononucleotide, designed as: ON switch for flavin mononucleotide.

“CGCUAAUAAAUAGUAAUAAAAGUACAGGAUAUGUUACAUGAGGAUCACCCAUGUAUUGGGUAAGAACAGAAGGGUAUAUUAGCG”: the “apparent Kd” value was determined as 153 nM under setting [1] and 115 nM under setting [2].

“GCCAUCGCAUGAGGAUAUGGUCAGCUUUGCUGACCAGAAGGCAUGUCAUAAGACAUGAGGAUCACCCAUGUAGUUAAGAUGGCA”: the “apparent Kd” value runs as follows: under setting [3], 778 nM; under setting [4], 47.9 nM.

On to “GGAUGAGCAAUAGGAUAUGCUGGUAUUGAAUGGGUAGAAGGAUUUCUAGUGGUAAAGACAUGAGGAUCACCCAUGUAGCGGCCC”, for which the “apparent Kd” value came to 328 nM under setting [3] and 265 nM under setting [4].

For “GUCCGCUCGUGAGGAUAUACAACACUGCUUCGGCAGUGUAUUAAGAUCACAUGAGGAUCACCCAUGUAGAAGGCACGAGCUGAU”, the “apparent Kd” value came out at 13.7 nM under setting [1] and 289 nM under setting [2].

In the case of “UUUACAUGAGGAUCACCCAUGUAUAGAACGGUUAAUCAAAGUGAGGAUAUACAUAAUUUUGUAUUGUAGAAGGCACUGGGUACA”, the “apparent Kd” value is 15.2 nM under setting [3] and 19.3 nM under setting [4].

As for “UCAUACAUGACAUGACAUGACAUGAGGAUCACCCAUGUUUACAAGGAUAUGUUGAUGAAACAUCAACAGAAGGUGUAUUGGACU”, the “apparent Kd” value runs as follows: under setting [1], 51.8 nM; under setting [2], 172 nM.

For “CUUUAGUCAGGAUAUACAUGAGGAUCACCCAUGUAAAAUUUUAAUUUAAUUUUAAGGUGUAGAAGGGACCACCC”, the “apparent Kd” value by setting is: under setting [1], 33.4 nM; under setting [2], 29.3 nM.

As for “AGAUAACACCAGAAGGACAUGAGGAUCACCCAUGUAGGAUAUGGGCAUCACUCGAGAAAGAAACGACCGAAAGGACACGCGGUC”, the “apparent Kd” value runs as follows: under setting [3], 155 nM; under setting [4], 13 nM.

On to “GCGUGAUUGUAGAAGGUACAUGAAAAUAUUUAAUACCUCAAGUAACAUGAGGAUCACCCAUGUAGUAAGGAUAUACAUAUACGC”, for which the “apparent Kd” value by setting is: under setting [3], 95 nM; under setting [4], 56.8 nM.

Consider “AGGCUCACAGGAUAUCUCCACGGUAACAUGAGGAUCACCCAUGUCUCAUUUUCUCGUGCAAGAGAAGGGUGAGCGG”, for which the “apparent Kd” value by setting is: under setting [1], 435 nM; under setting [2], 455 nM.

“GUGCGGUGAGGAUAUACGUAGGUGAAAAUCUGUGUGUUCCUACAUGAGGAUCACCCAUGUAGAAGGCAUGUCAC”: the “apparent Kd” value under setting [1] was determined as 53.5 nM and the “apparent Kd” value under setting [2] came to 143 nM.

On to “CUUGGCUAGGAGAAGGGCUAGAGUGUGAUAUAUUUGCCCGCGAGCACAUGAGGAUCACCCAUGUAGCAGGAUAUCCAAGCCGGU”, for which the “apparent Kd” value under setting [1] was 7.4 nM and the “apparent Kd” value under setting [2] worked out at 17.4 nM.

Take “AAAAAGUCAGGAUAUGCGAAGGCGUCUGAUAGACGAGGCUAGCAGAAGGGACAUGAGGAUCACCCAUGUAAAAA”: the “apparent Kd” value under setting [1] came to 31.9 nM and the “apparent Kd” value under setting [2] was found to be 45.2 nM.

As for “GCAAAGCCUGACAUGAGGAUCACCCAUGUUAGAUUGUUAUGUCAGGAUAUUGUCUAGCCACUAGACAAGAAGGGAUGCUUUGCU”, the “apparent Kd” value reads like this: under setting [3], 384 nM; under setting [4], 32.9 nM.

Take “AGUGCCAUGUAGAAGGCAGAUCUGAUUCAGAUCUGAGGAUAUACAUGAGGAUCACCCAUGUAAAUGCACUGCACGAGAGUGCAA”: the “apparent Kd” value came to 12 nM under setting [1] and 43.9 nM under setting [2].

On to “GUGGUACAUGAGGAUCACCCAUGUUAGGAUAUCGCGUGAGGUAAAACUUACACACACACGAGAAGGGACGUCUU”, for which the “apparent Kd” value runs as follows: under setting [1], 45.9 nM; under setting [2], 41 nM.

For “CGGUAUAUGAAGGGCGAAAGCCCACAUGAGGAUCACCCAUGUAGAAGGCGGGCCGCAACGCGGCCCGAGGAUAUACAAUAUACA”, the “apparent Kd” value by setting is: under setting [1], 6.5 nM; under setting [2], 12.4 nM.

As for “GUACUGACAGGAUAUACAUGAGGAUCACCCAUGUCCUUAUGCUGACAAAAGUCAGCGUGUAGAAGGGUCUGUAC”, the “apparent Kd” value reads like this: under setting [1], 141 nM; under setting [2], 385 nM.

As for “GCGACGCGGGAAGGAUAUCCGCUCAGGAGUGUCUCAUGCUAACAUGAGGAUCACCCAUGUUGUCCGGAGAAGGUCCUGUCAGGC”, the “apparent Kd” value runs as follows: under setting [1], 152 nM; under setting [2], 288 nM.

For the sequence “CCCGGUCUGGAGGAUAUUAUAGAGCGUGCUUAAUAAGAAGGUCAGACAUGAGGAUCACCCAUGUUCUUACCCGG”, the “apparent Kd” value runs as follows: under setting [1], 23.3 nM; under setting [2], 53.8 nM.

For “GAUCAGCUUGUGAGGAUAUCCGGGCAUAAAGGCUAGGAGAAGGUACAUGAGGAUCACCCAUGUAGAGUCCUGGG”, the “apparent Kd” value was 47.9 nM under setting [1] and 58.9 nM under setting [2].

Take “CUUUUGUGAGGAUAUCAGUAGUAUAAAAUAAAAUAUACUACUGAGAAGGCACAUGAGGAUCACCCAUGUUCCUC”: the “apparent Kd” value reads like this: under setting [1], 38.3 nM; under setting [2], 263 nM.

For the sequence “GUAGCUAUCGGAGGAUAUUCAUACCGGAAACGGACAUGAGGAUCACCCAUGUAGCGAAAGCCUUGGGAGAAGGCCGAUAGCUAC”, the “apparent Kd” value worked out at 919 nM under setting [3] and 103 nM under setting [4].

Take “GUAGCUAUCGCAGGAUAUCCUCAGGCGAAAGCCACAUGAGGAUCACCCAUGUAUAUAAAGAAUAUGGAGAAGGGCGAUAGCUAC”: the “apparent Kd” value runs as follows: under setting [3], 1670 nM; under setting [4], 185 nM.

Turning to “GCUAUUACAGGAUAUCGUUGUUAUAACAUGAGGAUCACCCAUGUUCGGCUCGUGAUCCAGCGAGAAGGGUGGACGC”, the “apparent Kd” value by setting is: under setting [1], 71.7 nM; under setting [2], 73 nM.

As to “UACUCAUGUGAGAAGGGACGUAUCUCCAUGAGGGCAGGGCUAUUAGGGAAGUCAGGAUAUCACAUGAGGAUCACCCAUGUGACG”, the “apparent Kd” value by setting is: under setting [1], 6.91 nM; under setting [2], 7.33 nM.

As to “CGUUGAUAAUAUCUUCACAUGAGGAUCACCCAUGUCGCUCGACAGGAUAUAUUUGAUUUGUUUAAGUAGAAGGGUCGCAGAUGC”, the “apparent Kd” value is, setting by setting: under setting [3], 157 nM; under setting [4], 130 nM.

Regarding “AAAACAUGAGGAUCACCCAUGUAAAGUUCGGUUAAUAGAGGUGAGGAUAUACUAAAUUUUGGGUGGUAGAAGGCACUGGGUACA”, the “apparent Kd” value runs as follows: under setting [3], 122 nM; under setting [4], 105 nM.

For the sequence “UCCUCACAUGAGGAUCACCCAUGUCAGGAUAUCUCACAGCUAAAGAAUAAAGGCUGCAAGAGAAGGGACACAAU”, the “apparent Kd” value was 21.6 nM under setting [1] and 48.1 nM under setting [2].

With “GGCGGCGCGGGCCACCGCAGGACCAGAAGGACAUGAGGAUCACCCAUGUAGCAGAACAGGGCGGUGUAGGAUAUGGCAGGCUCG”, the “apparent Kd” value came out at 24.9 nM under setting [1] and 45.8 nM under setting [2].

Regarding “GCGACGAAAGUCGAACGAUGUAGCAGAAGGACAUGAGGAUCACCCAUGUCAGCUGUAACAGCCAUGUAGGAUAUGCUACAUCGG”, the “apparent Kd” value amounted to 4.09 nM under setting [1] and 5.27 nM under setting [2].

With “GCGUUACAUGAGGAUCACCCAUGUGAGGAUAUGGUGCGGUAGUGUCCUGUCGCGUACUCCAGAAGGCGCGGGUG”, the “apparent Kd” value by setting is: under setting [1], 137 nM; under setting [2], 240 nM.

“GGUACUCAAAGAGUACCAAUACGAACAUGAGGAUCACCCAUGUAGGAUAUGCUACUCAAAGAGCAGCAGAAGGACAUGUGCCUA”: the “apparent Kd” value reads like this: under setting [1], 17.7 nM; under setting [2], 125 nM.

As for “GGUCCAUCAUGAGGAUAUGGCACCUUAUUGGUGCCAGAAGGCAUGUGUAUACACAUGAGGAUCACCCAUGUAAUAAAUUGGACC”, the “apparent Kd” value under setting [3] worked out at 144 nM and the “apparent Kd” value under setting [4] was 22.2 nM.

As for “AAAAUCUAUUGAGGAUAUUCAUACACUGCAUACGGAGAAGGCAAACAAUCAUGAGGACAUGAGGAUCACCCAUGUUGUGACCAU”, the “apparent Kd” value turned out to be 17.6 nM under setting [3] and 15.3 nM under setting [4].

For “UGUAUGUGGGCAGGAUAUACAUGAAUAUAUAUGAUGUAGUAUGAUGUAACAUGAGGAUCACCCAUGUAGAAGGGCCGGUGUAUG”, the “apparent Kd” value by setting is: under setting [1], 165 nM; under setting [2], 214 nM.

Turning to “GCACGGCAUGUAGGAUAUCGAGCGCCGGGCGCUCGAGAAGGACAUGAGGAUCACCCAUGUAGUCUCAGUGAGAGACUGCUGUGC”, the “apparent Kd” value by setting is: under setting [1], 18.3 nM; under setting [2], 36.2 nM.

With “CUGCUGGAGCUUCGCUUUGGUCGUACAUGAGGAUCACCCAUGUAGGAUAUGGUAAAAUUCGCCUGCUAGAAGGAUAGAGUGGUC”, the “apparent Kd” value under setting [1] worked out at 67.2 nM and the “apparent Kd” value under setting [2] is 139 nM.

As to “AAAUGAUAGUCAGGAUAUAAGUUGGAGCCUCGGUCGCACAUGAGGAUCACCCAUGUGUCUUGGAUUUAGAAGGGACAGAUGGGC”, the “apparent Kd” value runs as follows: under setting [3], 682 nM; under setting [4], 648 nM.

Consider “GUGUACAGAGGAUAUACAGGAGCAUGGAAACAUGCAACUUCACAUGAGGAUCACCCAUGUAGAAGGCUGUACAC”, for which the “apparent Kd” value turned out to be 16 nM under setting [1] and 47.9 nM under setting [2].

As to “GAAGUUAGAGGAUAUACAUGAGGAUCACCCAUGUGUGAAGUUAACUUUGUAUAUUAAUGUAGAAGGCUAACUUC”, the “apparent Kd” value under setting [1] was 42.5 nM and the “apparent Kd” value under setting [2] came out at 118 nM.

As for “UUACUGUUAUAGAAGGGUAUUUGGGAAUUACAUGAGGAUCACCCAUGUUUUAUAGGAUAUGUAUAUAGUAUUUAAUCAAGUUUA”, the “apparent Kd” value under setting [1] worked out at 17.8 nM and the “apparent Kd” value under setting [2] is 15.7 nM.

On to “ACGUGACGGUGCGCGAGCGGACGGAGAAGGCAGACAUGAGGAUCACCCAUGUGAGCCUGCUAUUCUGAGGAUAUCCGUCCACAC”, for which the “apparent Kd” value under setting [1] came to 30.4 nM and the “apparent Kd” value under setting [2] was 167 nM.

On to “UUAAUCUAUACAGGAUAUCCAUACGGUGCAUACGGAGAAGGGUAACAAUCAUGAGGACAUGAGGAUCACCCAUGUUCUGACCAU”, for which the “apparent Kd” value came out at 7.23 nM under setting [3] and 6.35 nM under setting [4].

For the sequence “UUGGACGUCGUAGGAUAUCUAGGAUAUUCCUACAUGAGGAUCACCCAUGUUGACAUGGAAGAAGGACAGAAGGACGAUGUCCAU”, the “apparent Kd” value is 14.9 nM under setting [3] and 11 nM under setting [4].

As to “CCGAAUAUGCAGGAUAUCUUAUCGGAAACGAUAAGAGAAGGGUAAACAUGAGGAUCACCCAUGUUCCUUAACGG”, the “apparent Kd” value under setting [1] was found to be 20.3 nM and the “apparent Kd” value under setting [2] was determined as 21 nM.

As to “UGAUCUAUGUAGAAGGCCCAUAUCUAUAUUUAGGGAGGAUAUACAUGAGGAUCACCCAUGUAUAGAGCGAGUGGACUCGUCACC”, the “apparent Kd” value by setting is: under setting [1], 18.1 nM; under setting [2], 47.3 nM.

Take “GACAAGGGAGGAUAUGCACAAGGGAUAUCUGACAUGCCGUUACAUGAGGAUCACCCAUGUAGAAGGCCCGAAUA”: the “apparent Kd” value amounted to 13.7 nM under setting [1] and 35.3 nM under setting [2].
